High-throughput results deposited in PubChem by Broad Institute.
Compounds with a hit are over-represented: about 3.5% of the library has one in this group of screens.
Cneo AK release = causes C. neoformans cell lysis. 0.2% of 360,000 active. adenylate kinase release luminescence, 4 h; normalised: neutral wells 0, clomiphene wells 100. lysis activity, % at 15 µM. AID 651654;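 active means mean lysis activity across replicates of at least 80%, whatever share of replicates individually reach that level; inactive means mean lysis activity below 80%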
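Assay system: log-phase C. neoformans yeast / Quantity: yeast cell density of 5 × 10^6 cells/mL / Medium: fresh YPD growth medium / Compound: single dose / Timing: static 4 h at 37 °C with compound, 1 h detection / Measured by: adenylate kinase release luminescence / Read-out: lysis from increased AK signal / Benchmarks: Clomiphene as positive lysis control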
esBAF inh = inhibitors of esBAF chromatin remodeling in mouse ES cells. Bmi1-luciferase knock-in reporter, 24 h; 100% = twice the neutral-well signal. reporter increase, % at 12.5 µM. 2% of 350,000 active. AID 602393; in the data active means activation above about 40%; inconclusive means no clear call, values can overlap the other calls;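 further: 0% = median of the plate's neutral control wells and 100% = double that signal; a rise in the Bmi1 reporter signal indicates esBAF inhibition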
Wnt act = activates Wnt/beta-catenin signaling in a reporter cell assay; activator, plate reader; activation, % at 9.35 µM; 1.2% of 300,000 active; in the data active means activation above about 30%, passing the limit was not always enough; inconclusive means no clear call, values can overlap the other calls;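 further: 0% = neutral control wells and 100% = positive control wells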
HIV Env fusion = blocks HIV Env-driven cell-cell fusion; HeLa-JRFL Env/CEM21 cell fusion, luciferase; inhibition, % at 12.3 µM; 1.1% of 360,000 active; AID 651610;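 active means mean replicate inhibition score of at least 50 and every replicate individually at or above 50; inconclusive means only one of the two criteria met; inactive means mean below 50 and not all replicates reaching 50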;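 further: 0% = plate neutral controls and 100% = maraviroc near 300 nM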
MITF TRPM1 HTS = MITF TRPM1 promoter activation in melanoma cells | 0.75% of 300,000 active | AID 588334 | SK-MEL-5 TRPM1-promoter luciferase, 24 h; % of positive control, neutral wells = 0 | activation, % at 12.5 µM;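 active means mean activation of at least 80% with every replicate also reaching 80%; inconclusive means mean reaches 80% but some replicate falls short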;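 further: 0% = neutral control wells and 100% = parthenolide positive control wells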
ERAP1 HTS inh = inhibitors of human ERAP1 aminopeptidase; AID 652197; inhibition, % at 10.7 µM; 0.15% of 340,000 active; Q9NZ08; recombinant ERAP1, Leu-AMC fluorescence, 60 min;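 active means mean replicate inhibition of at least 30%, or all replicates individually reaching that 30% level; inactive means mean below 30% and not every replicate reaching it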;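 further: 0% = neutral control wells and 100% = L-leucinethiol positive control wells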
The depositor's hits bear a star; ? = inconclusive; · = not tested or not shown; ! = not confirmed by another sample; [ ] = another dose, or the depositor's remark.

SMILES	Cneo AK release	esBAF inh	Wnt act	HIV Env fusion	MITF TRPM1 HTS	ERAP1 HTS inh
COC(=O)c1c(NC(=O)c2cccs2)sc2c1CCC(C)C2 (stereo unspecified)	-3.3	49.7*	-2.2	·	30.6	·
C[C@@H]1CN([C@H](C)CO)C(=O)Cc2cc(NS(=O)(=O)c3ccccc3)ccc2O[C@H]1CN(C)S(=O)(=O)c1ccc(F)cc1	-1.6	4.1	·	-16.1[16.7 µM]	·	·
CC(=O)N(C)C[C@@H]1[C@H](c2ccc(-c3cccc(C#N)c3)cc2)[C@H](CO)N1C(C)=O	·	·	·	·	·	-0.8
C[C@H]1CN([C@@H](C)CO)S(=O)(=O)c2ccc(C#Cc3cccc(F)c3)cc2O[C@@H]1CN(C)C	94.3*	4.4	·	-6.3[16.7 µM]	·	4.6
COc1ccc(NC(=O)N(C)C[C@H]2Oc3ccc(NS(=O)(=O)c4cn(C)cn4)cc3C(=O)N([C@@H](C)CO)C[C@H]2C)cc1	-1.0	-9.8	·	·	·	-3.6
O=C(NCc1ccccc1)[C@@H]1CCCN1C(=O)[C@@H]1CCCN1C(=O)c1cccc2ccccc12	·	·	-3.7	74.7*	·	1.1
O=C(CSc1nc(-c2ccccc2)c(-c2ccccc2)[nH]1)N1CCN(S(=O)(=O)c2ccccc2)CC1	1.8	3.4	0.8	84.3*	11.4	·
C[C@@H]1CN([C@H](C)CO)C(=O)c2cc(NS(C)(=O)=O)ccc2O[C@@H](C)CCCCO[C@@H]1CN(C)C(=O)c1ccncc1	1.5	-3.6	·	15.9[16.7 µM]	·	0.4
CN(CC(=O)Nc1ccc(F)cc1)C(=O)CSc1nnc(Cc2ccccc2)o1	0.8	-0.2	63.4*	8.4	-11.6	-3.3
CC(C)(C)C(=O)OCc1nc(-c2ccc(F)cc2)cs1	-1.9	?	0.2	-23.6	109.6*	·
Cc1ccc(S(=O)(=O)N[C@@H]2CC[C@H](CCn3cc(C4CCCCC4)nn3)O[C@H]2CO)cc1	-4.0	6.5	·	?	·	-1.2
CC#CC[N+](C)(C)CCCCCCCC	0.5	·	1.0	0.4	·	·
O=C(Nc1ccccc1)Nc1cc(Cl)cc(Cl)c1	-2.8	-20.4	·	·	-3.2	·
O=C(Nc1ccc2nsnc2c1)NC1CCCCC1	-3.8	60.1*	·	·	69.8	·
C[C@H](CO)N1C[C@H](C)[C@H](CN(C)S(=O)(=O)c2ccc(F)cc2)OCCCC[C@H](C)Oc2ccc(NS(=O)(=O)c3ccc(F)cc3)cc2C1=O	-11.5	1.9	·	-124.7[16.7 µM]	·	·
Cc1cccc(OCc2n(CC(=O)OC3CC(C)CCC3C(C)C)c3ccccc3[n+]2C)c1 (stereo unspecified)	·	·	·	·	-95.1	·
C/C(=N\N=c1/sc2ccccc2n1C)c1ccccn1	0.6	?	51.6*	-19.8	64.4	9.6
CC(C)c1ccc(/C=N/NC(=O)C2CCCC2)cc1	8.5	·	27.1	-93.8	140.1*	1.2
O=C(NCC[C@H]1CC[C@H](NC(=O)Nc2cc(F)ccc2F)[C@@H](CO)O1)Nc1ccc(Cl)cc1	·	20.7	·	7.0[16.7 µM]	·	·
Cn1c(=O)c2cc(S(=O)(=O)Nc3ccc4c(c3)OCO4)ccc2n(C)c1=O	1.2	-16.0	-4.0	41.0	-24.8	·
COC(=O)C1=C(C(=O)OC)[C@]2([C@@H]3CC=CCN[C@@H](Cc4ccccc4)C(=O)N3Cc3ccccc3)C=C[C@H]1O2	3.4	-0.7	-3.4	73.3*	-2.2	0.0
Cc1ccc(-n2c(SCC(=O)NCC3CCCO3)nc3ccccc3c2=O)cc1C (stereo unspecified)	·	·	-5.2	12.3	-0.9	4.8
CC(=O)c1ccc(NC(=O)C2(c3ccccc3)CCOCC2)cc1	1.1	55.4*	14.1	-51.6	58.0	·
CCOC(=O)Nc1ccc(Oc2ccccc2)cc1	-1.4	53.9*	55.0*	2.5	89.9*	·
COc1ccc2c(c1)oc(=O)c1cc(OC)ccc12	-1.7	78.9*	5.7	·	91.7*	0.0
SMILES	Cneo AK release	esBAF inh	Wnt act	HIV Env fusion	MITF TRPM1 HTS	ERAP1 HTS inh
CCCC#Cc1cnc2c(c1)C(=O)N([C@H](C)CO)C[C@@H](C)[C@H](CN(C)CCC)O2	0.0	-5.8	·	12.3[16.7 µM]	·	0.1
COc1ccc(NC(=S)Nc2ccc(OC)cc2OC)c(OC)c1	·	·	2.8	-9.4	4.1	·
CCOC(=O)C1CCCN(Cc2nc(N)nc(Nc3ccc(OC)cc3)n2)C1 (stereo unspecified)	-2.0	·	·	70.5*	-22.1	·
O=C(Nc1cccc(Cl)c1)NC1CCCCC1	·	·	·	-92.4	·	·
C[C@@H]1CN([C@H](C)CO)C(=O)c2cc(NC(=O)c3ccncc3)ccc2O[C@@H](C)CCCCO[C@H]1CN(C)Cc1ccc(C(=O)O)cc1	0.8	-1.6	·	12.9[16.7 µM]	·	4.0
COc1ccc(C2=CC(=O)CC(C)(C)C2=O)cc1	·	·	-0.3	11.2	·	·
